ChEMBL document CHEMBL1124212, “Synthesis of novel 3-substituted beta-carbolines as benzodiazepine receptor ligands: probing the benzodiazepine receptor pharmacophore” (J Med Chem, 1988)

Experiments:
[1] = molecular target: GABA-A receptor; anion channel; assay: In vitro inhibition of binding to the benzodiazepine receptor in rat cerebral cortical membrane using [3H]diazepam as radioligand; type: cell membranes
Method in brief: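 Rat cerebral cortex homogenized in 50 mM Tris-HCl, pH 7.4, spun at 20000g for 20 min at 4 °C, and washed three times. Nonspecific binding was measured with 10 μM flunitrazepam (final). IC50 was estimated from Hill plots.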

Rattus norvegicus = species: Rattus norvegicus; assay: In vitro inhibition of [3H]diazepam binding to GABA-A benzodiazepine receptor of rat cerebral cortical membrane
Method in brief: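 Rat cerebral cortex homogenized in 50 mM Tris-HCl, pH 7.4, spun at 20000g for 20 min at 4 °C, and washed three times. […] Nonspecific binding was measured with 10 μM flunitrazepam (final). IC50 was estimated from Hill plots.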

Mus musculus [2] = assay: Proconvulsant effect on mice 15 min after ip administration of a 25 mg/kg dose; type: functional; conditions: route intraperitoneal
Method in brief: (§1)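 Adult male mice (~25 g) given test drug or vehicle (0.1 mL of 20% diluted Emulphor in saline) ip at the stated dose, then challenged 15 or 120 min later with pentylenetetrazole 40 mg/kg ip (in water). Animals watched 15 min after PTZ for clonic-tonic convulsions; % convulsing recorded; at least 10 animals per dose.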

Mus musculus [3] = assay: Proconvulsant effect on mice 120 min after ip administration of a 25 mg/kg dose; type: functional; conditions: route intraperitoneal; method in brief: as §1
Mus musculus [4] = assay: Proconvulsant effect on mice 15 min after ip administration of a 10 mg/kg dose; type: functional; conditions: route intraperitoneal; method in brief: as §1
Mus musculus [5] = assay: Proconvulsant effect on mice 15 min after ip administration of a 20 mg/kg dose; type: functional; conditions: route intraperitoneal
Method in brief: (§2)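 Adult male mice (~25 g) were given drug ip in vehicle (20% diluted Emulphor in saline). They were challenged with pentylenetetrazole (40 mg/kg ip, in water) 15 or 120 min later. Animals were watched for 15 min for clonic-tonic convulsions, scored as % of animals convulsing, with at least 10 animals per dose.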

Mus musculus [6] = assay: Proconvulsant effect on mice 120 min after ip administration of a 10 mg/kg dose; type: functional; conditions: route intraperitoneal; method in brief: as §2
Mus musculus [7] = assay: Proconvulsant effect on mice 15 min after ip administration of a 2.5 mg/kg dose; type: functional; conditions: route intraperitoneal; method in brief: as §2
Mus musculus [8] = assay: Proconvulsant effect on mice 15 min after ip administration of at 1.25 mg/kg dose; type: functional; conditions: route intraperitoneal; method in brief: as §2
Mus musculus [9] = assay: Proconvulsant effect on mice 15 min after ip administration of a 5 mg/kg dose; type: functional; conditions: route intraperitoneal; method in brief: as §2

| SMILES | IC50 [1] [nM] | other results |
| --- | --- | --- |
| Cn1c2ccccc2c2c3[nH]c4ccccc4c3ncc21 | 1160 | – |
| S=C=Nc1cc2c3ccccc3nc-2c[nH]1 | 8 | – |
| c1ccc(CNc2cc3c(cn2)[nH]c2ccccc23)cc1 | – | IC30 (Rattus norvegicus): 1280 nM |
| COC(=O)c1cc2ccccc2cn1 | 13200 | – |
| COC(=O)c1cc2c(cn1)[nH]c1ccccc12 [BETA-CCM] | 5 | – |
| CCCOc1cc2c(cn1)[nH]c1ccccc12 | 11 | – |
| CCOC(=O)c1cc2c(cn1)[nH]c1ccccc12 | – | Convulsion (Mus musculus [2]): 96%; Convulsion (Mus musculus [3]): 30%; Convulsion (Mus musculus [4]): 33% |
| c1ccc2c(c1)[nH]c1cnccc12 [NORHARMANE] | 1620 | – |

Further lines, with some results ahead:

| IC50 [1] [nM] | SMILES | other results |
| --- | --- | --- |
| 45 | Clc1cc2c(cn1)[nH]c1ccccc12 | – |
| > 50000 | COC(=O)c1cc2c3ccccc3n(C)c2cn1 | – |
| 125 | O=[N+]([O-])c1cc2c3ccccc3nc-2c[nH]1 | – |
| 1920 | c1ccc2c(c1)[nH]c1c2ccc2[nH]c3ccccc3c21 | – |
| 980 | CCOC(=O)c1cc2c(cn1)sc1ccccc12 | – |
| 124 | COc1cc2c(cn1)[nH]c1ccccc12 | – |
| 4000 | Oc1cc2c3ccccc3nc-2c[nH]1 | – |
| 24 | CCOc1cc2c(cn1)[nH]c1ccccc12 | Convulsion (Mus musculus [5]): 100%; Convulsion (Mus musculus [6]): 60%; Convulsion (Mus musculus [7]): 40%; Convulsion (Mus musculus [8]): 30%; Convulsion (Mus musculus [9]): 50%; Convulsion (Mus musculus [4]): 84% |
